CendR NRP1 mod = NRP-1/CendR interaction modulation | O14786 | AID 602438 | 0.85% of 360,000 active | FAM-RPARPAR peptide binding to NRP-1, fluorescence polarization | inhibition, % at 25 µM;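 active means inhibition or corrected inhibition above about 18%, plus a signal ratio from 0.5 to 1.5, limit read from the data, passing the limit was not always enough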
ATG4B inh = ATG4B (human) cysteine protease inhibition; Q9Y4P1; ATG4B cleavage of LC3-PLA2, NBD-HPC fluorescence, 1 h; 0.51% of 340,000 active; inhibition, % at 8.33 µM; in the data active means inhibition above about 40%
Exocytosis inh = blocks lytic granule exocytosis | TALL-104 LAMP-1 surface exposure, flow cytometry; cells stimulated with thapsigargin and PMA | 0.66% of 360,000 active | inhibition, % at 10 µM;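 active means inhibition above about 55%, limit read from the data; inconclusive means no clear call, values can overlap the other calls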
Myeloid diff MLP = compounds promoting myeloid differentiation. ER-HoxA9 myeloid progenitors, lysozyme-GFP differentiation, flow cytometry. calls only at 10 µM. 1% of 360,000 active. AID 624256;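 active means normalized GFP-positive differentiation at or above the plate's own cutoff, the solvent-only control mean plus 3 SD; inconclusive means no clear call, values can overlap the other calls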;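 further: cells exposed to compound for four days before flow analysis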
Arrestin-AP2 inh = human beta-arrestin and AP2 interaction inhibition | FITC-arrestin peptide / GST-AP2 beads, flow cytometry; AP2 beta2 appendage carries R879A mutation | inhibition, % at 10 µM | 0.31% of 340,000 active | AID 504490;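 active means inhibition above a set limit, near 3 SD of compounds lacking own fluorescence, cut at about 54% in these data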;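 further: plate controls were DMSO wells for no effect and 5 µM unlabelled arrestin peptide for full effect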
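Material – AP2 appendage R879A on GSH beads · Buffer or medium – PBS with 0.05% Tween 20 and 0.1% BSA · Probe or stimulus – fluorescein-tagged arrestin peptide at 50 nM final · Incubation – compound with beads 12 min RT, then probe 1 h RT · Detection – high-throughput flow cytometry of beads, ex 488, em 535 nm · Evaluation – percent response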
ABCB6 inh MLPCN = inhibitors of human ABC transporter ABCB6; K562-ABCB6 porphyrin accumulation, flow cytometry, 1 h; hits give low values; fluorescence ratio to DMSO, % at 10 µM; 0.19% of 360,000 active;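 active means fluorescence ratio to DMSO below 75%, the collection mean minus 3 SD; inconclusive means too few cells collected in the well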;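 further: signal is porphyrin accumulated inside mitochondria; 100% equals median channel fluorescence of DMSO control wells; lower ratio means ABCB6 inhibition with less porphyrin fluorescence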
ABCB6 inh CP1 = inhibitors of human ABC transporter ABCB6 | shares compounds with ABCB6 inh MLPCN | K562-ABCB6 porphyrin accumulation, flow cytometry, 1 h; hits give low values | ratio response (% of DMSO), % at 10 µM | 700 tested, under 10 active | AID 602430;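 active means repeat-averaged ratio response below 75% of DMSO, the collection mean minus 3 SD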;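 further: median porphyrin fluorescence at 575 nm with 488 nm excitation from mitochondria; lower ratio means less porphyrin signal so ABCB6 inhibition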
K562 vector FC = counter-screen for ABCB6 inhibitors: effect in vector-only K562 cells; shares compounds with ABCB6 inh MLPCN; K562 empty-vector cells, flow cytometry fluorescence, 1 h; percent response (fluorescence), % at 100 µM; 25 tested, under 10 active; AID 624484;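 active means compounds whose half-maximal effective concentration is below 100 µM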
* marks the source's active call; other numbers are inactive results; i = inactive; ? = inconclusive; · = no result given. Most compounds without a hit are left out; they make up all but 3.3% or so of the library.

SMILES | CendR NRP1 mod | ATG4B inh | Exocytosis inh | Myeloid diff MLP | Arrestin-AP2 inh | ABCB6 inh MLPCN | ABCB6 inh CP1 | others
CC1CCCN(C(=O)c2ccc3c(=O)n4nc(Nc5ccccc5)sc4nc3c2)C1 (centres undefined) | -9.5 | · | 2.2 | i | · | 92.0 | ·
COc1ccc(N2C(=O)C3CCCN3C2c2ccc(Cl)cc2)cc1 (centres undefined) | -4.2 | -6.3 | 1.4 | i | -2.4 | 96.0 | ·
COc1ccc(NC(=O)c2nc(S(=O)(=O)Cc3cccc(C)c3)ncc2Cl)c(OC)c1 | -5.3 | -3.0 | 24.2 | ? | -14.6 | 151.0 | · | K562 vector FC=271.4
Cc1nnc(NC(=O)c2nc(S(=O)(=O)Cc3ccccc3)ncc2Cl)s1 | -2.4 | 1.9 | 4.5 | i | -7.8 | 113.0 | · | K562 vector FC=213.7
C/C(=N\Nc1nnc(-c2ccccc2)c(-c2ccccc2)n1)c1cccc([N+](=O)[O-])c1 | 10.7 | 1.3 | -4.2 | i | -0.9 | 104.0 | ·
CCNc1cc2n(c(=O)n1)CCc1cc(OC)c(OC)cc1-2 | -14.0 | 1.6 | -7.7 | i | 1.7 | 105.0 | ·
CCOC(=O)N1CCN(C(=O)c2cnn3c(C)c(Cc4ccc(C)cc4)c(C)nc23)CC1 | 5.2 | -5.0 | 0.1 | i | -1.2 | 111.0 | 99.0
O=C(CN1CCN(C(=O)N2CCOCC2)CC1)Nc1cc(Cl)ccc1Cl | -4.4 | -0.6 | -15.0 | i | 39.3 | 91.0 | ·
COc1ccc(CCCNC(=O)C2(C)Cc3c(-c4ccc(C(N)=O)cc4)ccnc3O2)cc1 (centres undefined) | -6.6 | · | 6.7 | i | · | 71.0* | 98.0
Cc1ccc(C(=O)N2CCN(S(=O)(=O)c3ccccc3C#N)CC2)cc1S(=O)(=O)N1CCOCC1 | 1.8 | 1.6 | 3.0 | i | 15.3 | 100.0 | ·
CCNC(=O)C1CCCN(C(=O)Cc2cccs2)CC1 (centres undefined) | -14.8 | · | 6.1 | i | · | 83.0 | ·
CN1CCN(NC(=O)c2cc(-c3ccc(Cl)s3)nc3ccccc23)CC1 | -2.9 | -8.1 | 34.5 | i | 18.6 | 72.0* | 101.0
CC(=O)Nc1c(C)ccc(CNC(=O)COc2cc(C)ccc2C)c1C | -3.1 | -8.2 | -2.6 | i | -2.9 | 72.0* | 101.0
COc1ccc(CNS(=O)(=O)NCc2ccccc2F)cc1 | 18.3 | 6.1 | -0.4 | i | 7.7 | 70.0* | 96.0
O=C(NCc1ccccc1)c1cc(-c2cccs2)on1 | 2.9 | -2.6 | -1.1 | i | 9.8 | 62.0* | 101.0
CCOC(=O)N1CCN(C(=O)Cc2ccccc2OC)CC1 | 8.8 | -3.5 | 1.9 | i | -14.7 | 100.0 | ·
CC(C)NCc1nnc(-c2ccc(Cl)cc2)o1 | 3.9 | -6.5 | 0.2 | i | 43.7 | 71.0* | 102.0
CC(=O)Nc1cc(-c2cccc(NS(C)(=O)=O)c2)cn2c(-c3cccc(C(F)(F)F)c3)cnc12 | -24.5 | · | 5.0 | i | · | 101.0 | ·
CN1CCN(c2nc3ccccc3nc2C(C#N)C(=O)OC2CCCCC2)CC1 (centres undefined) | -6.0 | 8.4 | 2.7 | i | 25.9 | 65.0* | 99.0
CCn1c(SCC(=O)Nc2nc3ccc(OC)cc3s2)nc2c1c(=O)n(C)c(=O)n2C | -11.3 | -3.0 | 0.2 | i | 12.6 | 72.0* | 100.0
O=C1c2ccccc2C(=O)N1CCN1CCCCC1 | -5.8 | 0.9 | -0.7 | i | -9.5 | 104.0 | ·
COC(=O)c1ccc(CSc2ncn[nH]2)o1 | 0.0 | -1.0 | 0.7 | i | -2.3 | 105.0 | ·
CCOc1ccccc1NC(=O)Nc1cccc(NC(C)=O)c1 | -0.6 | -5.3 | -1.4 | i | 3.6 | 97.0 | ·
Cn1c(=O)oc2cc(S(=O)(=O)NC3CCCCC3)ccc21 | 1.9 | 3.1 | -10.8 | i | -0.9 | 93.0 | ·
O=C(OCC(=O)N1CCCC1)c1cc2c(cc1[N+](=O)[O-])OCCO2 | -0.9 | -3.6 | -8.9 | i | -4.5 | 100.0 | ·
OC(COc1ccc(Br)cc1)Cn1ccnc1 (centres undefined) | 11.0 | -2.1 | 1.1 | i | 1.0 | 74.0* | 99.0
